Rows were chosen to be rich in hits. Some 3.3% of all compounds tested hit in one or more screens of this group.
PMI act satM6P: human PMI activators, high substrate, primary screen, biochemical, fluorescence intensity, near-saturating mannose 6-phosphate; coupled PMI enzyme assay, resazurin fluorescence, 20 min; active compounds read high; 1 = untreated enzyme, 0 = substrate-free blank; activation factor at 20 µM; 0.34% of 190,000 active; AID 1216, 2008;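 active = activation factor of 2 or more at 20 µM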
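Test system: human phosphomannose isomerase with PGI, G6PDH, diaphorase coupling enzymes; Amount: PMI at 15 ng/mL final; Reagent: Mannose-6-phosphate 1.0 mM (near-saturating) plus 0.22 mM NADP+; Timing: 20 min, room temperature; Technique: resorufin fluorescence at Ex 544/Em 590 nm; Dosing: 20 µM single dose.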
PMI activator: activators of human PMI, primary screen, biochemical, fluorescence intensity, near-Km mannose 6-phosphate; Mannose-6-phosphate isomerase (Homo sapiens), P34949; purified human PMI, coupled resazurin fluorescence, 20 min; active compounds read high; 1 = vehicle control, 0 substrate-free wells; activation factor at 20 µM; 0.005% of 190,000 active; AID 1214, 2008;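 active = activation factor of 2 or more at 20 µM, relative to plate controls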
ABCG2 block: ABCG2 efflux pump inhibitors, primary screen, multiplex with ABCB1, IgMXP3 cells, flow cytometry | JC-1 efflux | inhibition, % at 6.6 µM | 0.1% of 190,000 active | AID 1325, 2008;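 active = inhibition above 80%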
Target sequence (Q9UNQ0 whole entry, looked up): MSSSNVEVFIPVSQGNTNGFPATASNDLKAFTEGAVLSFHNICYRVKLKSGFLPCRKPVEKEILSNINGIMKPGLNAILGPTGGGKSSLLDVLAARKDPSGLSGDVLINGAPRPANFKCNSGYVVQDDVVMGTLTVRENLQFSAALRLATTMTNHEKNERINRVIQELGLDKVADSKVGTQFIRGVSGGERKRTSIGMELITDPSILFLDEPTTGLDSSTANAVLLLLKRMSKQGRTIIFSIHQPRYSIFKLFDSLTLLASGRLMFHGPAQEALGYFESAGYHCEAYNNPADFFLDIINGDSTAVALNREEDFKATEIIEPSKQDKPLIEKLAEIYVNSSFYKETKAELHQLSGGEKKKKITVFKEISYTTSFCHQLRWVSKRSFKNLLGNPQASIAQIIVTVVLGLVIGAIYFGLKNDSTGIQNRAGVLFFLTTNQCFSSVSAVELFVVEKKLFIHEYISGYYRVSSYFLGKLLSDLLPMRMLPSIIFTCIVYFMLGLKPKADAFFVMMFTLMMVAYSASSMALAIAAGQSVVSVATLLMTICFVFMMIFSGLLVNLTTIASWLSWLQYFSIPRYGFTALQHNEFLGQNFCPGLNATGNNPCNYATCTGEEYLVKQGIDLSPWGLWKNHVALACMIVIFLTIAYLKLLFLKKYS
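Assay system – ABCG2 IgMXP3 and barcoded ABCB1 CCRF-Adr cell mix · Input – 3 million cells/mL in well · Reagent – JC-1 fluorescent substrate · Compound – single test compound dose, 6.6 µM final · Timing – 10 min exposure at 25 °C with rotation, no wash · Detection – flow cytometry of retained JC-1 fluorescence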
ROMK mod: ROMK potassium channel modulators, primary screen, cell-based, thallium flux, MLSMR library; Tet-inducible ROMK, thallium flux fluorescence; actives lie on both sides; ATP-sensitive inward rectifier potassium channel 1 (Homo sapiens), P48048; B-score at 10 µM; 2% of 130,000 active;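 active = signal ratio slope over the read window, or its plate-corrected B-score, at least 3 SD from the plate mean, either direction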;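 note: B-score of the F/F0 ratio slope over 7 to 12 s after thallium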
ABCB1 inh: ABCB1 efflux pump inhibitors, primary screen, cell-based, multiplex, flow cytometry, ABCG2 counter-screen; 0.067% of 190,000 active; AID 1326, 2008; CCRF-Adr cells, JC-1 efflux; inhibition, % at 6.6 µM; ATP-dependent translocase ABCB1 (Homo sapiens), P08183; in the data active = inhibition above about 40%;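 note: higher value means more JC-1 retained so stronger ABCB1 efflux block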
Cl transport mod: KCC2 cotransporter modulators, thallium flux, primary screen, cell-based, HEK293 KCC2, FluoZin-2 fluorescence, MLSMR | Solute carrier family 12 member 5 (Homo sapiens), Q9H2X9 | KCC2 cells, thallium flux FluoZin-2 fluorescence | B-score of Tl+ flux slope (higher = more flux/activation; lower = inhibition) at 10 µM | 2.2% of 190,000 active | AID 1456, 2008;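 active = thallium flux slope and its plate-corrected score both differing from the plate sample mean at a set confidence after two filtering rounds, in either direction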;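 note: slope of fluorescence scaled to starting intensity during 10 to 20 s after thallium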
Of the large screens only hits and unclear results are named; the others gave an inactive call.

COc1c(OC)c(O)c2c(=O)c(O)c(-c3ccccc3)oc2c1OC	Cl transport mod 52 (no result: ROMK mod)
CCOC(=O)c1sc2ncnc(NCc3ccco3)c2c1C	Cl transport mod 128
Cc1cccc(NC(=S)NNC(=O)c2csc3c2CCC(C)C3)c1 (centres undefined)	Cl transport mod 25
CCn1cc(CCC(=O)O)c(C)n1	PMI act satM6P 2.3
O=C(NC(=S)NCc1ccc(-c2nc3ccccc3s2)cc1)c1ccco1	Cl transport mod 6.36 (no result: ROMK mod)
CCc1ccc(/C=C2\SC(=S)N(CCCC(=O)Nc3ccccn3)C2=O)cc1	none (no result: ROMK mod)
C/[N+]([O-])=C\c1coc2ccccc2c1=O	none
Cn1cc(SCC(=O)N2CCOCC2)c2ccccc21	none (no result: ROMK mod)
CC(C)CCN(N=O)[C@@H](Cc1ccccc1)CN(N=O)[C@@H](Cc1ccccc1)CN(C)N=O	Cl transport mod -4.1 (no result: ROMK mod)
COc1ccccc1N(C)S(=O)(=O)c1ccc(C(=O)OCC(=O)NCCC2=CCCCC2)cc1	none
CSCC[C@H](NC(=O)OC(C)(C)C)c1nnc(SCC(=O)Nc2ccc(C)cc2C)o1	none (no result: Cl transport mod)
Fc1cccc2sc(Nc3nc4cc5c(cc4s3)OCO5)nc12	Cl transport mod 23
Cn1cc(C=O)c2ccccc21	none
COc1ccc(C2CC(c3cccs3)=NN2c2nc(-c3ccccc3)cs2)cc1OC (centres undefined)	PMI act satM6P 2.1 (no result: ROMK mod, Cl transport mod)
O=C(NN=c1c(=O)c2ccccc2c1=O)c1ccccc1	Cl transport mod 8.6
CCOC(=O)C1(Cc2cccc(F)c2)CCN(Cc2cnn(CC)c2C)CC1	none (no result: PMI act satM6P, PMI activator, ROMK mod)
O=C(COC(=O)c1ccc([N+](=O)[O-])s1)Nc1ncc(C(F)(F)F)cc1Cl	none (no result: ROMK mod)
CCOc1ccc(C(=O)/C=C/Nc2ccc(S(=O)(=O)N=C(N)N)cc2)cc1	none
Cc1sc2nc(C3CC3)nc(SCC(=O)N3CC(=O)Nc4ccccc43)c2c1C	Cl transport mod 12 (no result: ROMK mod)
COc1ccc2nc(N=NC3=C(O)CC(C)(C)CC3=O)sc2c1	none (no result: ROMK mod)
CC(=O)O[C@H]1CC[C@]2(C)[C@H]3CC=C4[C@@H]5[C@@H](C)[C@H](C)CC[C@]5(C(=O)O)CC[C@@]4(C)[C@]3(C)CC[C@H]2C1(C)C	none (no result: PMI act satM6P, PMI activator, ABCG2 block, ROMK mod, ABCB1 inh)
COc1ccc2nc(N=Nc3ccc(O)c4ccccc34)sc2c1	Cl transport mod 18.1 (no result: ROMK mod)
Cc1cccc(NC(=O)Nc2cccc(C)n2)n1	none
CCC(CC)C(=O)N1CCN(c2ccccc2)CC1	PMI act satM6P 2.8
CCOC(=O)c1sc(NC(=S)NC(=O)c2ccco2)nc1C	Cl transport mod 46.9 (no result: ROMK mod)
Fc1cccc2sc(Nc3nc4cc5c(cc4s3)OCCO5)nc12	Cl transport mod 11
COC(=O)Cn1c(SCc2ccccc2)nc2ccccc21	none
CCOC(=O)c1c(C)[nH]c(-c2csc(N)n2)c1C	PMI act satM6P 2
COc1ccc(-n2nc([N+](=O)[O-])c(=NCCC3=CCCCC3)n2O)cc1	none (no result: ROMK mod)
CC(=O)N=c1sc2ccccc2n1C	none (no result: ROMK mod)
O=C(NCc1ccccn1)c1ccc(-c2ccccc2)cc1	none (no result: Cl transport mod)
O=C(N/N=C/C(Br)=C\c1ccccc1)c1n[nH]c2c1CCC2	none
COC(=O)c1c(NS(=O)(=O)Cc2ccccc2)sc2c1CCCC2	Cl transport mod 45
CCOc1cc2[nH]c(=S)n(CCC(=O)NCc3ccco3)c(=O)c2cc1OCC	none
O=c1c(Cl)c(NCc2ccccc2Cl)cnn1C12CC3CC(CC(C3)C1)C2	none
COc1cc2cc(CN(CCc3ccccc3C)C(=S)NCCCN(C)C)c(=O)[nH]c2cc1OC	none
Cc1ccc(C)c(NC(=S)NNC(=O)c2csc(C(C)C)c2)c1	Cl transport mod 13 (no result: ROMK mod)
Cc1ccc(-c2nc3sc(C(N)=O)c(N)c3c3c2CCCC3)cc1	PMI act satM6P 2.4
CC(C)CNS(=O)(=O)c1ccccc1C(=O)N1CCCCC1	none (no result: ROMK mod)
Cc1cccc(-n2c(-c3csc(C(C)C)c3)n[nH]c2=S)c1	Cl transport mod 7.6
CC(C)C(C)(C#N)NC(=O)CSc1ncnc2sc(-c3ccccc3)cc12 (centres undefined)	Cl transport mod -3.6
Cc1ccc(NC(=S)c2nc3ccccc3[nH]2)cc1	Cl transport mod 32.6 (no result: ROMK mod)
Cc1ccc(C)c(N/N=C2\CCCNC2=O)c1	PMI act satM6P 2.5
Cc1ccc(S(=O)(=O)N/N=C2\C(=O)C3(C)CCC2C3(C)C)cc1 (centres undefined)	PMI act satM6P 2.1
CC1Cc2ccccc2N1C(=S)NC(=O)C1(C)CC1(Cl)Cl (centres undefined)	ROMK mod 13.4, Cl transport mod 93.1
O=C(Oc1ccc(C(=S)N2CCCCC2)cc1)c1ccccc1F	none
COc1ccc2sc(NC(=O)c3ccco3)nc2c1	none (no result: ROMK mod)
COn1c(=O)c(-c2cccs2)[n+]([O-])c2ccccc21	none (no result: ROMK mod)
S=C1NC2=C(CCC/C2=C\c2ccccc2)C(c2ccccc2)N1 (centres undefined)	PMI act satM6P 2.4 (no result: ROMK mod)
CC(C)(C)NC(=O)c1ccc(COc2ccccc2Br)o1	none (no result: Cl transport mod)
CCOC(=O)c1c(NC(=O)CSc2nnnn2C)sc(C)c1-c1ccc(C)cc1	none (no result: ROMK mod)
COc1ccc(C(=O)/C=C2\NCC3c4ccccc4CCN3C2=O)cc1 (centres undefined)	PMI act satM6P 2.4
COc1cccc(NC(=S)N/N=C2\CC(C)(C)Oc3ccc(O)cc32)c1	none (no result: ROMK mod)
O=C(/C=C/NCC(=O)c1ccccc1)c1ccc(Br)cc1	PMI act satM6P 2.1 (no result: ROMK mod)
